Assays:
MOR (OPRM1) = MOR (OPRM1) (Homo sapiens, UniProt P35372); assay: cAMP BRET; assay type: cell-based; details: HEK-293 cells, up to a concentration of 1 mM
Outline: (§1)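 HEK-293 cells (DMEM, 10% FBS, 37°C/5% CO2) were PEI-transfected with 5 μg untagged MOR, KOR or DOR plus 5 μg CAMYEL cAMP biosensor and used 48 h later. Cells were suspended in DPBS with 100 μM metabisulfite and 5.5 mM glucose and kept 45 min in the dark. Forskolin (10 μM) was added for 5 min, then coelenterazine H (5 μM) for 5 min, then compound. BRET (535/475 nm) was read 5 min later, forskolin-only background subtracted, and expressed as % of each receptor's maximum. Triplicates; 3–6 experiments for EC50/Emax.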

opioid receptors = details: cited from earlier work
mGluR3 = mGluR3 (Homo sapiens, UniProt Q14832); assay: [^3H]LY341495 competition binding, recombinant receptor membranes; details: membranes expressing human recombinant mGluR3
[1] = target: glucocorticoid receptor (GR) (Homo sapiens, UniProt P04150); assay: Screening and target deconvolution experiments; assay type: binding
mGluR4 = mGluR4 (Homo sapiens, UniProt Q14833); assay: mGluR functional assay; assay type: biochemical
mice [2] = assay: Open-field locomotor activity; assay type: in vivo, mouse; details: male mice; single 10, 30, 65 mg/kg IP
[3] = target: kappa-opioid receptors, KOR (Rattus norvegicus, UniProt P34975); assay: [^3H]U69,593 competition binding, rat brain membranes
[4] = target: tropomyosin receptor kinase B (TrkB) (Homo sapiens, UniProt Q16620); assay: Screening and target deconvolution experiments; assay type: binding
mu-opioid receptors, MOR = mu-opioid receptors, MOR (Rattus norvegicus, UniProt P33535); assay: [^3H]DAMGO competition binding, rat brain membranes
mGluR2/3 = assay: mGluR functional assay; assay type: biochemical
mGluR6 = mGluR6 (Homo sapiens, UniProt O15303); assay: mGluR functional assay; assay type: biochemical
mGluR5 = mGluR5 (Homo sapiens, UniProt P41594); assay: mGluR functional assay; assay type: biochemical
KOR (OPRK1) = KOR (OPRK1) (Homo sapiens, UniProt P41145); assay: cAMP BRET; assay type: cell-based; details: HEK-293 cells, up to a concentration of 1 mM
Outline: as §1

mGluR1 = mGluR1 (Homo sapiens, UniProt Q13255); assay: mGluR functional assay; assay type: biochemical
NMDA receptors = assay: [^3H]MK-801 competition binding, rat brain membranes
NK1R = NK1R (Rattus norvegicus, UniProt P14600); assay: [^3H]-Substance P binding, rat whole brain membrane homogenates
[5] = test system: cDNA libraries derived from human adult brain, human lung cancer cells, and human placenta; assay: Yeast 3-hybrid screen, human cDNA libraries; details: lung cancer cell and placenta libraries
mice [6] = assay: Conditioned place preference; assay type: in vivo, mouse; details: male mice
Outline: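 Male C57BL/6J mice (20–25 g, n = 8/group) received saline or test compound (10, 30 or 65 mg/kg IP) before 15-min confinement to one side of a two-sided chamber (clear/white vs checkered/black). Vehicle was given before the opposite side on alternate days, counterbalanced across 6 conditioning days. A 20-min free-exploration pre-test came first, within 8 daily sessions. Infrared beams tracked time per side and distance travelled.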

sigma-1 receptors = sigma-1 receptors (Rattus norvegicus, UniProt Q9R0C9); assay: [^3H]-pentazocine competition binding, rat brain membranes
mGluR2 = mGluR2 (Homo sapiens, UniProt Q14416); assay: [^3H]LY341495 competition binding, recombinant receptor membranes; details: membranes expressing human recombinant mGluR2
[7] = test system: >80 receptor and enzymatic binding sites; assay: Receptor and enzyme competitive screen; details: 100 nM
Outline: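 In an outsourced panel, membranes from stable cell lines expressing each receptor or enzyme were incubated with the target's radioligand, with or without test compound at 100 nM or 10 μM. A reference compound ran concurrently, and a specific agonist or antagonist defined nonspecific binding. Bound ligand was collected by vacuum filtration through presoaked glass-fibre filters, washed with ice-cold buffer and counted by scintillation.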

mGluR8 = mGluR8 (Homo sapiens, UniProt O00222); assay: mGluR functional assay; assay type: biochemical

In the case of `N[C@@]1(c2ccccc2Cl)CCC[C@@H](O)C1=O` [(2R,6R)-HNK, (2R,6R)-hydroxynorketamine], the “cAMP response (inhibition of cAMP accumulation)” value (MOR (OPRM1)) is given as “did not induce any cAMP response”, the “functional properties at opioid receptors” value (opioid receptors) is given as “inverse agonist properties” and the “displacement of [^3H]LY341475” value (mGluR3) is given as “failed to displace”. The “interaction with GR” value [1] was “failed to interact”, the “effect in functional assay at mGluR4” value (mGluR4) was “no effects” and the “locomotor activity, acute” value (mice [2]) was “did not alter locomotor activity”. The “binding to opioid receptors (KOR)” value ([3]; concentrations up to 100 μM) was “does not bind”, the “KOR binding, displacement of [^3H]U69,593” value ([3]; rat brain membranes) was “failed to displace” and the “interaction with TrkB” value [4] was “failed to interact”. For the same compound, the “binding to opioid receptors (MOR)” value (mu-opioid receptors, MOR; concentrations up to 100 μM) was “does not bind”, the “MOR binding, displacement of [^3H]DAMGO” value (mu-opioid receptors, MOR; rat brain membranes) was “failed to displace” and the “functional responses at mGluR2/3” value (mGluR2/3) was “did not affect”. The “effect in functional assay at mGluR6” value (mGluR6) was “no effects”, the “effect in functional assay at mGluR5” value (mGluR5) was “no effects” and the “cAMP response (inhibition of cAMP accumulation)” value (KOR (OPRK1)) was “did not induce any cAMP response”. For the same compound, the “effect in functional assay at mGluR1” value (mGluR1) was “no effects”, the “displacement of [^3H]MK-801 (NMDAR binding)” value (NMDA receptors; concentrations up to 100 μM) was “no displacement” and the “displacement of [^3H]MK801 binding” value (NMDA receptors; rat brain membranes) was “failed to displace”. For the same compound, the “[^3H]-Substance P binding” value (NK1R) was “did not alter”, the “high-confidence (2R,6R)-HNK-protein interactions” value [5] was “did not identify any positive high-confidence (2R,6R)-HNK-protein interactions” and the “locomotor activity, repeated administration” value (mice [6]; 10, 30, 65 mg/kg IP, CPP conditioning sessions) was “did not produce any changes in locomotor activity”. For the same compound, the conditioned place preference (mice [6]; repeated 10, 30, 65 mg/kg IP) was “did not induce CPP”, the locomotor sensitization (mice [6]; repeated administration) was “did not induce sensitization” and the “binding to sigma receptors ([^3H]-pentazocine)” value (sigma-1 receptors) was “did not bind”. The “displacement of [^3H]LY341475” value (mGluR2) was “failed to displace”, the “hits in competitive screen” value [7] was “No hits” and the “effect in functional assay at mGluR8” value (mGluR8) was “no effects”.

From article PMC10013843 (Molecular psychiatry, 2022)
